Active and inactive are the calls of the source. No cut-off for these calls is given here.

Series [1] addresses T1, Protein kinase C zeta type (Homo sapiens, UniProt Q05513).
T1 sequence (Q05513 whole entry): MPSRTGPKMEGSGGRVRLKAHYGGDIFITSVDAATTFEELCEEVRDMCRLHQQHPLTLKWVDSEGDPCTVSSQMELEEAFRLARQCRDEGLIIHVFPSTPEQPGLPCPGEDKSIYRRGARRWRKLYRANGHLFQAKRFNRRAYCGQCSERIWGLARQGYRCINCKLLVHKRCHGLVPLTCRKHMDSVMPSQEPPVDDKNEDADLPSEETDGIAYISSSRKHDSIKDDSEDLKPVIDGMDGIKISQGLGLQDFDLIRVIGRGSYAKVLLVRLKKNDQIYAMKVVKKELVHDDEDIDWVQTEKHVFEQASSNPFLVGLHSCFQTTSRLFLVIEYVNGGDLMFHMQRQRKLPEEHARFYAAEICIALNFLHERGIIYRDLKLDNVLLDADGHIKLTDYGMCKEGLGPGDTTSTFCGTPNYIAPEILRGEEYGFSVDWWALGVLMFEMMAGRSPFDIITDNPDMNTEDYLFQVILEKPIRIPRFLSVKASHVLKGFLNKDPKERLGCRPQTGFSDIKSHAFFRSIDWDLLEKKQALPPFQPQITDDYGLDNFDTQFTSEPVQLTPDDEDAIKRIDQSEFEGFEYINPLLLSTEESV
Briefly: Inhibition of human PKCzeta assessed as phosphorylation reaction after 4 mins incubation by cell-free assay.

Series [2] concerns RAW264.7. Briefly: Cytotoxicity against mouse RAW264.7 cells assessed as living cells at 7.5 uM by MTT assay. The format is cell-based. The following applies: raw264.7, 7.5 µM. The gist of the method:
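RAW 264.7 macrophages: MTT viability assay run in parallel with each nitrite (Griess) experiment, same cell line and same compound treatment conditions.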

Series [3] addresses T1, Protein kinase C zeta type. Briefly: Inhibition of PKCzeta in human U937 cells assessed as inhibition of TNFalpha-induced NF-kappaB activation by reporter gene assay. The format is cell-based, U-937.
The target in series [4] is T2, Protein kinase C zeta type (Homo sapiens) (UniProt Q05513).
T2 sequence (whole entry): T1 sequence (Q05513 whole entry)
Kind of series: Inhibition of PKCzeta (unknown origin) expressed in HEK293 cells assessed as reduction in specific activity for 6 hrs after 30 mins IGF-I stimulation by in serum free medium. The series is classed as cell-based. Put shortly:
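HEK293 cells transfected at 80% confluency with GST-PKCζ wild-type or V297L mutant plasmids. Next day switched to DMEM with 0.1% FCS and compound or DMSO for 6 h, then IGF-I 50 ng/mL final for 30 min at 37 °C. Lysed; GST-PKCζ pulled down on glutathione beads and eluted. 50 ng per reaction assayed for kinase activity with myelin basic protein as substrate. Triplicate treatments, two independent experiments.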

For series [5], the target named is T2, Protein kinase C zeta type (Homo sapiens). Kind of series: Inhibition of PKCzeta in serum-starved human U937 cells assessed as inhibition of TNFalpha-stimulated activation loop phosphorylation at 2.5 to 5 uM by immunoblotting analysis. The format is cell-based. The following applies: U-937. Put shortly:
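U937 cells in RPMI/10% FBS, serum-starved 24 h, treated with compound or DMSO for 1 h, then TNFα 50 ng/mL for 30 min. Whole-cell lysates separated by SDS–PAGE (10% gel) and immunoblotted for phospho-PKCζ/λ (Thr410/403), with β-actin as loading control. Near-infrared detection. Two separate experiments.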

Series [6] addresses T3, Nitric oxide synthase, inducible (Mus musculus) (UniProt P29477).
T3 sequence (whole entry): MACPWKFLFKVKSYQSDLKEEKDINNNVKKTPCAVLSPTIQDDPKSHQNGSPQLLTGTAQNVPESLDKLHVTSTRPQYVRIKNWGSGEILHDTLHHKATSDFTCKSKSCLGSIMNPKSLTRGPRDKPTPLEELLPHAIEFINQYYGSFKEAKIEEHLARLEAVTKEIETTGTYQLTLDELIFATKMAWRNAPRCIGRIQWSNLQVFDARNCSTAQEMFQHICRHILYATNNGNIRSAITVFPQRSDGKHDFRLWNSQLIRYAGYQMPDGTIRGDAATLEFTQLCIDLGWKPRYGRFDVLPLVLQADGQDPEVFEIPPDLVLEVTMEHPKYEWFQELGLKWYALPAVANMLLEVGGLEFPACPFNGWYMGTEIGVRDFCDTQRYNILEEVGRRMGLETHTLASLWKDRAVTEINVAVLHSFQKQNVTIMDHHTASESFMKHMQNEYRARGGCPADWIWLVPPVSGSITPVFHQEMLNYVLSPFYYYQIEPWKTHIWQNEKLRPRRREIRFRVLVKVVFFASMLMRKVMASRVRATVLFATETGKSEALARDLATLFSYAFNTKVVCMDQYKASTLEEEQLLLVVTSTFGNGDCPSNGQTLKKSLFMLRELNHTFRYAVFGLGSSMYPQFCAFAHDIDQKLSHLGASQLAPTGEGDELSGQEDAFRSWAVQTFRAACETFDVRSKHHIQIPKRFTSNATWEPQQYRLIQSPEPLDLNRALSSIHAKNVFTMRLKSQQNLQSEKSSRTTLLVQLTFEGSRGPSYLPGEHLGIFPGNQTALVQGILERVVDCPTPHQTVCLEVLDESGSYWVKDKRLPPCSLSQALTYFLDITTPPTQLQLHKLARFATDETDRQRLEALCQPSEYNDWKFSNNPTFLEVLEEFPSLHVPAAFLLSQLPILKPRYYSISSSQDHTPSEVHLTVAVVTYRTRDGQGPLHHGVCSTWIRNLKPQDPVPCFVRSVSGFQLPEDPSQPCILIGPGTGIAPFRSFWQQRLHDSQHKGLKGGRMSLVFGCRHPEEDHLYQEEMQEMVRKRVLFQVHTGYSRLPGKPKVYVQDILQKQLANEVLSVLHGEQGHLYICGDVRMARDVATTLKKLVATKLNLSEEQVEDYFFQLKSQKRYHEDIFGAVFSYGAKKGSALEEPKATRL
Kind of series: Inhibition of iNOS induction in mouse RAW264.7 cells assessed as NO production at 7.5 uM. The format is cell-based. Put shortly: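 RAW 264.7 cells seeded at 8 × 10⁴ per well in DMEM/10% FBS and grown 2 days. Then exposed to LPS with compound or DMSO for 20 h. Supernatant nitrite measured by Griess reaction (sulfanilamide/NED) at 550 nm minus 620 nm background, quantified against a sodium nitrite standard curve. At least four experiments in triplicate.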

In series [7] the target is Protein kinase C alpha type (Homo sapiens) (UniProt P17252). Kind of series: Inhibition of human PKCalpha at 10 uM relative to control.
The target in series [8] is Protein kinase C beta type (Homo sapiens) (UniProt P05771). Kind of series: Inhibition of human PKCbeta1 at 10 uM relative to control.
Series [9] has as its target Protein kinase C gamma type (Homo sapiens) (UniProt P05129). Kind of series: Inhibition of human PKCgamma at 10 uM relative to control.
Series [10] deals with Protein kinase C delta type (Homo sapiens) (UniProt Q05655). Kind of series: Inhibition of human PKCdelta at 10 uM relative to control.
For series [11], the target named is Protein kinase C epsilon type (Homo sapiens) (UniProt Q02156). Briefly: Inhibition of human PKCepsilon at 10 uM relative to control.
Series [12] concerns the target Protein kinase C eta type (Homo sapiens) (UniProt P24723). Kind of series: Inhibition of human PKCeta at 10 uM relative to control.
In series [13] the target is Protein kinase C theta type (Homo sapiens) (UniProt Q04759). Kind of series: Inhibition of human PKCtheta at 10 uM relative to control.
The target in series [14] is cAMP-dependent protein kinase catalytic subunit alpha (Homo sapiens) (UniProt P17612). Briefly: Inhibition of human PKA at 10 uM relative to control.
The target in series [15] is Ribosomal protein S6 kinase alpha-1 (Homo sapiens) (UniProt Q15418). Briefly: Inhibition of human RSK1 at 10 uM relative to control.
Series [16] addresses Ribosomal protein S6 kinase alpha-5 (Homo sapiens) (UniProt O75582). Kind of series: Inhibition of human MSK1 at 10 uM relative to control.
Series [17] addresses Ribosomal protein S6 kinase beta-1 (Homo sapiens) (UniProt P23443). Kind of series: Inhibition of human p70S6K at 10 uM relative to control.
Series [18] deals with Serine/threonine-protein kinase Sgk1 (Homo sapiens) (UniProt O00141). Kind of series: Inhibition of human SGK1 at 10 uM relative to control.
The target in series [19] is 3-phosphoinositide-dependent protein kinase 1 (Homo sapiens) (UniProt O15530). Briefly: Inhibition of human PDK1 at 10 uM relative to control.
Series [20] relates to U-937. Kind of series: Inhibition of Thr410 phosphorylation in serum-starved human U937 cells at 5 to 10 uM by immunoblotting analysis.

Sequence of Protein kinase C theta type (Homo sapiens) (Q04759 whole entry, looked up): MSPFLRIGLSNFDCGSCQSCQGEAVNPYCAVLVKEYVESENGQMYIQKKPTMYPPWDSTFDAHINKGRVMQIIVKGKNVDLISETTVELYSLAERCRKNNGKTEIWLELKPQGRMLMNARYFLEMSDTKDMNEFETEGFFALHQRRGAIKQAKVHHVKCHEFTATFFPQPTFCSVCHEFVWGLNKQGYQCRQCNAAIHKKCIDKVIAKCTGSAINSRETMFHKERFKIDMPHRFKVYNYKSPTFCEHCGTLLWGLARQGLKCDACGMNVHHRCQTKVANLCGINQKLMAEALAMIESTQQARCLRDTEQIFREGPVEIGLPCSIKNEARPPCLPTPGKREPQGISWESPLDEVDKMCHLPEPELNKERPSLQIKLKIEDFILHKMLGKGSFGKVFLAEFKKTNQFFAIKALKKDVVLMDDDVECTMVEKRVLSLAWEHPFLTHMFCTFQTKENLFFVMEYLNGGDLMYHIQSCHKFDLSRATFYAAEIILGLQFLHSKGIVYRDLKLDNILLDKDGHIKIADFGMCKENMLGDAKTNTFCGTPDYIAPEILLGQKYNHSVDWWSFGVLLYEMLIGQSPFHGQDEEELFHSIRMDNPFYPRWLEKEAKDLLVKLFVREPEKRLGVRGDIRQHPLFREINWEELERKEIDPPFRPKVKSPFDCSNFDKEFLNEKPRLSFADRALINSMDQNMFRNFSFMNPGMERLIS
Sequence of 3-phosphoinositide-dependent protein kinase 1 (Homo sapiens) (O15530 whole entry, looked up): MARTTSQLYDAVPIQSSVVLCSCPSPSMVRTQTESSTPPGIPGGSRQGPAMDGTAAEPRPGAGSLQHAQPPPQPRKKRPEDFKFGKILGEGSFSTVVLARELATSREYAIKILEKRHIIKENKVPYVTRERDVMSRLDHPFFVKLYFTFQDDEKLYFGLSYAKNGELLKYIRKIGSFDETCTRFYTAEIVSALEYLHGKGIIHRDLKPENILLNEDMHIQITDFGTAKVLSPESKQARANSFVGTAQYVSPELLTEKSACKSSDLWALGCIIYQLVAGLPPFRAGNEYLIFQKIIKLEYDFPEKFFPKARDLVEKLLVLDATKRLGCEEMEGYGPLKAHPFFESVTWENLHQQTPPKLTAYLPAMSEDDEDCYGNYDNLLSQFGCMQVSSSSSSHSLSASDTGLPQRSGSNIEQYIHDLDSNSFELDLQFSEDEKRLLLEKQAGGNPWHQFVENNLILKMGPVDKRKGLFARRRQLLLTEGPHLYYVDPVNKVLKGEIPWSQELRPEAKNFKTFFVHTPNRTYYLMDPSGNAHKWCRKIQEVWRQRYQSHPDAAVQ
Sequence of Ribosomal protein S6 kinase beta-1 (Homo sapiens) (P23443 whole entry, looked up): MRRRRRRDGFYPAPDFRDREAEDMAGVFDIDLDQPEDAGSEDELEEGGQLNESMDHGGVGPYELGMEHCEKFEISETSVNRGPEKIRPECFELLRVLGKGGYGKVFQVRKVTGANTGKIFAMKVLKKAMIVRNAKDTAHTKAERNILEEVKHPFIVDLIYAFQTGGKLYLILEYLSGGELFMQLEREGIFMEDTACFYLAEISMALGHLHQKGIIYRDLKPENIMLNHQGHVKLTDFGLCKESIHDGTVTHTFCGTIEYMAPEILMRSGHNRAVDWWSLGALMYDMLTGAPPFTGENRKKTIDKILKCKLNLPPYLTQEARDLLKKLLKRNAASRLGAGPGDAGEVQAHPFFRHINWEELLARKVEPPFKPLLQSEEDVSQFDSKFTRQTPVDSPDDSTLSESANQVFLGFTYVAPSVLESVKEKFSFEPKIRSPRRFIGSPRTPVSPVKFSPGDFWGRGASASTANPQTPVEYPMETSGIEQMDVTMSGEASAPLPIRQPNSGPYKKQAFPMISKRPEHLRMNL
Sequence of Protein kinase C eta type (Homo sapiens) (P24723 whole entry): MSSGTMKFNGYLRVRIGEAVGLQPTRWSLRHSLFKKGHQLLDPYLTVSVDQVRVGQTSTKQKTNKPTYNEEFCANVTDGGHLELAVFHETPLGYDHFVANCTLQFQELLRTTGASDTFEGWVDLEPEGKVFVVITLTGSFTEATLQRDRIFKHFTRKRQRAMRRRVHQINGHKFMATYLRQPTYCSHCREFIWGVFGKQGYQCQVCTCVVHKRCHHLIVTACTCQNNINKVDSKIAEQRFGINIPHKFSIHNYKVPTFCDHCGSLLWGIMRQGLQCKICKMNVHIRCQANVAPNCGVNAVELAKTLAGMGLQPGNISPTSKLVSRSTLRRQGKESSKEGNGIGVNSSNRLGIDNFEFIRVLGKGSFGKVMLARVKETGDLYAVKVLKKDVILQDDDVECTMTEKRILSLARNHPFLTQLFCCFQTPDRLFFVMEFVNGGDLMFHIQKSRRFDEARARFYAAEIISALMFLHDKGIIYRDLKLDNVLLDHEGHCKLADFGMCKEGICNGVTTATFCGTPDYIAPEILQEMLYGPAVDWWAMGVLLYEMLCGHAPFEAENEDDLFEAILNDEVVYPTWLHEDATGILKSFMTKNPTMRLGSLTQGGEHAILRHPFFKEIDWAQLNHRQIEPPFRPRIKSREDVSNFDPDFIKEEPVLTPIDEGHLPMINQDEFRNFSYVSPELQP
Sequence of Ribosomal protein S6 kinase alpha-1 (Homo sapiens) (Q15418 whole entry): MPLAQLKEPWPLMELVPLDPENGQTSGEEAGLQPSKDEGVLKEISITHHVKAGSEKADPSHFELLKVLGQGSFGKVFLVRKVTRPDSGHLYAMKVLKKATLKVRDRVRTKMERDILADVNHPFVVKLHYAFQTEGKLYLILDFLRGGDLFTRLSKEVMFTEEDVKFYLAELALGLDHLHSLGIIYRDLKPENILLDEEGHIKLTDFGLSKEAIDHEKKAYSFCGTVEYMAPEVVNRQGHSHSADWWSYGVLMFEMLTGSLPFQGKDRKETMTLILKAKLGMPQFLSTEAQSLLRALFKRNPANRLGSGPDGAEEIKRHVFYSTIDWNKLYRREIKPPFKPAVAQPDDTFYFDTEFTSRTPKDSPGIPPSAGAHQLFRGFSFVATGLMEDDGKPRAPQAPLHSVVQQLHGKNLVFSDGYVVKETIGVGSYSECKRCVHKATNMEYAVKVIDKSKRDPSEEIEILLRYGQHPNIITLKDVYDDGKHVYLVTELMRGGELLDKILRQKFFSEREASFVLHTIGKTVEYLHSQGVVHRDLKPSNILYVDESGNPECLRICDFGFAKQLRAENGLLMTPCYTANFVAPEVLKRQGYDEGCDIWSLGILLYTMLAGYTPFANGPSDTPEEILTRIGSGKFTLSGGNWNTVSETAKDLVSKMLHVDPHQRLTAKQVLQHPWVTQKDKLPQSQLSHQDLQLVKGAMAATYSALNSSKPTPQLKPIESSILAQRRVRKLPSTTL
Sequence of Serine/threonine-protein kinase Sgk1 (Homo sapiens) (O00141 whole entry): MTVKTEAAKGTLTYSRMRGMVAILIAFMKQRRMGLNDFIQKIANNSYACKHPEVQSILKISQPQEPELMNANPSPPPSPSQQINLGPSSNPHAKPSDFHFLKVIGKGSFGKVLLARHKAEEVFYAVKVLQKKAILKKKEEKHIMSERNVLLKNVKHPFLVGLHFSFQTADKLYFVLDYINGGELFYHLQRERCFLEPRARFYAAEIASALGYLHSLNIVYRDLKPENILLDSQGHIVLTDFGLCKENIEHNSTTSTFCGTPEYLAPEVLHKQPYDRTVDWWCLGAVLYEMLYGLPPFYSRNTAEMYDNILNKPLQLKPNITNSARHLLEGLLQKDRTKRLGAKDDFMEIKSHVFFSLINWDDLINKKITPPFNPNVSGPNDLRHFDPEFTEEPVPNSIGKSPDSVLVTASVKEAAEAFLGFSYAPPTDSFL

As to `CC(C)(C)C1=NN(c2cccc(Cl)c2)C(c2ccc(F)c(O)c2)C1` (stereo not given), the IC50 was found to be 0.3 µM in [1] and 2.5 µM in series [3]. In series [2], the Activity entry was “Non-toxic”. Besides, the inhibition entry in [4] was “Dose-dependent effect”; in series [6] it was 74%; in [7], 4%; in series [9], 6%; in series [15], 3%; in series [18] it was 18%. The compound also displayed an inhibition in [19] of 8%. The inhibition result in [5] and in series [20] was “Active” each time. Also, the inhibition result in series [8], in [10], in series [11], in series [12], in [13] and in [14] was “inactive” throughout. Besides, the inhibition entry in series [16] and in series [17] was “inactive” in each case.

For the origin of these results see ChEMBL document CHEMBL3351692, “Discovery and optimization of 1,3,5-trisubstituted pyrazolines as potent and highly selective allosteric inhibitors of protein kinase C-ζ” (J Med Chem, 2014).
